Among the data in ChEMBL document CHEMBL1136978, “Aryl urea derivatives of spiropiperidines as NPY Y5 receptor antagonists” (Bioorg Med Chem Lett, 2009) are bioavailability, concentration and Drug uptake values, retold here.

Usually bioavailability stands for the share of a dose that reaches the circulation, judged against a reference dose that is usually intravenous.

Common to all, as to type: ADME, organism-based
The nature of data set [1]: Oral bioavailability in rat at 3 mg/kg, iv and 10 mg/kg, po. To be noted: in vivo.
A short description of data set [2]: Plasma concentration in rat at 10 mg/kg, po after 2 hrs. The arrangement: dose 10 mg/kg, route oral. In outline:
(§1)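 Single oral dose of 10 mg/kg to rats (n = 3). Plasma (µM), brain (nmol/g tissue) and CSF (µM) levels taken at 2 h post-dose.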

In another data set the test system is Brain. Put plainly: Drug level in rat brain at 10 mg/kg, po after 2 hrs measured per gram of tissue. Also on record: dose 10 mg/kg, route oral. The conditions noted are these: in vivo. In outline: as §1
A short description of data set [3]: Drug level in rat cerebrospinal fluid at 10 mg/kg, po after 2 hrs. Also on record: dose 10 mg/kg, route oral. The conditions noted are these: read-out: Drug uptake. The procedure, abridged: as §1

The structures appear in SMILES notation.

In data set [1], `O=C1Cc2ccccc2C2(CCN(C(=O)Nc3cnc(-c4ccccc4)cn3)CC2)N1` had a bioavailability of 3%.

For the compound `O=C1OC2(CCN(C(=O)Nc3cnc(-c4ccccc4)cn3)CC2)c2ccccc21`, the bioavailability in data set [1] is 49%. Further, the concentration at 2 h in data set [2] was 2980 nM; in data set [3] it was 100 nM. Moreover, in the data set with Brain, the Drug uptake was 2.92 nmol/g.

`O=C1OC2(CCN(C(=O)Nc3cc(-c4ccc(Cl)cc4)no3)CC2)c2ccccc21`: the concentration at 2 h in data set [2] is 1420 nM; in data set [3], < 10 nM. In the data set with Brain, this compound yielded a Drug uptake of 1.09 nmol/g.

In data set [1], `O=C1NC2(CCN(C(=O)Nc3cnc(-c4ccccc4)cn3)CC2)c2ccccc21` yielded a bioavailability of 8%. The compound further gave a concentration at 2 h in data set [2] of 360 nM. The compound also returned a Drug uptake with Brain of 0.029 nmol/g.

Take `O=C1OC2(CCN(C(=O)Nc3ncc(-c4ccccc4)cn3)CC2)c2ccccc21`: the figures for the concentration at 2 h in data set [2] and in data set [3] were 3860 nM and 130 nM, respectively. The compound further yielded a Drug uptake in the data set on Brain of 0.26 nmol/g.
